Screening data deposited in PubChem by several laboratories.
SR-BI DiI inh: inhibitors of SR-BI mediated HDL lipid uptake, primary screen, ldlA[mSR-BI] cells, fluorescence, single point | Scavenger receptor class B member 1 (Mus musculus), Q61009 | ldlA[mSR-BI] CHO cells, DiI-HDL uptake fluorescence, 3 h | inhibition, % at 12.5 µM | 320,000 compounds, 0.96% hits | AID 488896, 2010;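 active means mean replicate inhibition of at least 70% and a set share of replicates each scoring 70 or more; inconclusive means meets just one of the two criteria; inactive means fails both criteria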;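 further: 0% = median of neutral control wells and 100% = median of positive control wells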
PKA-R1A activ: activators of PKA-R1A holoenzyme, primary screen, biochemical, fluorescence polarization, Cy5-IP20, bovine R1A, mouse PKAc. cAMP-dependent protein kinase type I-alpha regulatory subunit (Bos taurus) + …. PKA-R1A dissociation; scaled: DMSO 0%, 113 µM cGMP 100%. activation, % at 11.4 µM. 340,000 compounds, 0.083% hits. AID 504707, 2011;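 active means percent activation above the mean of all tested compounds plus 3 SD, cut at about 19% in these data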;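 further: higher means more PKAc released from R1A so a rise in polarization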
CDK5 p35 inh: inhibitors of human CDK5/p35 kinase, primary screen, biochemical, single concentration; Cyclin-dependent kinase 5 (Homo sapiens) + Cyclin-dependent kinase 5 activator 1 (Homo …; Recombinant CDK5/p35, ADP-Glo luminescence, 60 min; inhibition, % at 10 µM; 330,000 compounds, 0.01% hits; AID 488839, 2010;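 active means highest replicate inhibition of at least 50% and at least 75% of replicates reaching 50%; inconclusive means only one of the two criteria met; inactive means both criteria failed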;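 further: plate controls were DMSO neutral control for no effect and GW8510 at 10 µM for full effect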
SR-BI uptake up: activators of SR-BI mediated DiI-HDL uptake, primary screen, ldlA[mSR-BI] CHO cells, DiI fluorescence; 3 h; 100 = double the neutral-control signal; activation, % at 12.5 µM; 320,000 compounds, 0.096% hits;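 active means mean replicate activation of at least 60% and every replicate at or above 60%; inconclusive means mean or all-replicate condition met, but not both; inactive means mean below 60% and not all replicates reaching 60%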;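 further: 0% = median plate neutral-control signal and 100% = twice that signal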
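System: LDL receptor-deficient CHO ldlA cells overexpressing murine SR-BI | Timing: 3 h uptake period with compound, 37 °C | Medium: HEPES-buffered (25 mM, pH 7.4) F12 plus 0.5% BSA | Dosing: Single-point compound dose | Signal: Bottom-read fluorescence, 550/595 nm | Read-out: Retained DiI signal reflecting DiI-HDL uptake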
PKA-R2B act: activators of PKA-R2B holoenzyme, primary screen, biochemical, fluorescence polarization, Cy5-IP20, human; cAMP-dependent protein kinase catalytic subunit beta (Homo sapiens) + cAMP-dependent …; PKA-R2B holoenzyme dissociation; R2B truncated from residue 108, S112A mutant; 0% DMSO only, 100% 113 µM cGMP; activation, % at 11.4 µM; 340,000 compounds, 0.079% hits; AID 504700, 2011;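 active means activation above a cutoff set at the mean over all compounds plus 3 SD, cut at about 18% in these data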;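 further: higher means more holoenzyme dissociation and a rise in polarization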
Target sequence (P31323 whole entry, looked up, other chains not shown, the tested form may be a part): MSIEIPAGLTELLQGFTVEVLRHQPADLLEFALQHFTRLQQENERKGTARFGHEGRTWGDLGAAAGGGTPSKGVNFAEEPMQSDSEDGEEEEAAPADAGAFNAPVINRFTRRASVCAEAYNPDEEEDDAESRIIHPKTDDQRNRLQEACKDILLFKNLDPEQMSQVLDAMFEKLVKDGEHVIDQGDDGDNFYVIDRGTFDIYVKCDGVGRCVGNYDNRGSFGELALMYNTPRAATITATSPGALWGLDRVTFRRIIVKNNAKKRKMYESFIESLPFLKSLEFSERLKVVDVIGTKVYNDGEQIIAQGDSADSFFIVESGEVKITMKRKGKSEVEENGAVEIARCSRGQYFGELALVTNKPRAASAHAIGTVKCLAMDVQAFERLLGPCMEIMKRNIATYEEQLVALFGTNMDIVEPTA
dFosB activator: activators of delta FosB homodimer, primary screen, biochemical, fluorescence polarization, TAMRA-CDK5 oligo, single point. Protein FosB (Mus musculus), P13346. 340,000 compounds, 0.99% hits. activation, % at 25 µM. purified delta FosB; percent of positive-control signal above neutral wells;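 active means mean activation above about 17%, with every replicate also reaching it, limit read from the data, passing the limit was not always enough; inconclusive means only one of the two conditions met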
* marks the source's active call; other numbers are inactive results; ? = inconclusive; . = no result given. This is a sample that favours compounds with a hit; in the whole collection about 2.1% have one here.

SMILES | SR-BI DiI inh | PKA-R1A activ | CDK5 p35 inh | SR-BI uptake up | PKA-R2B act | dFosB activator
COc1ccc(S(=O)(=O)N2CCCCC2)cc1NC(=O)CCOc1cc(C)ccc1C | 10 | -8 | -2 | -10 | 0 | -9
Cc1ccc(Nc2nc(NCCO)c3ccccc3n2)cc1C | 0 | -8 | 1 | 0 | -12 | 32*
COc1ccc(-c2cc(-c3ccccc3)c(C#N)c(S(C)=O)n2)cc1 (stereo not drawn) | 17 | -12 | 2 | -17 | 4 | -17
CN1C(=O)C2(NCCc3c2[nH]c2ccccc32)c2ccccc21 (stereo not drawn) | 7 | -2 | 0 | -7 | 1 | -4
COc1ccccc1C(=O)NCCN1CCN(c2ccccc2)CC1 | 2 | 7 | -1 | -2 | 3 | -6
O=C(NNC(=O)c1ccc(Br)s1)c1csc(N2CCOCC2)n1 | -15 | -10 | -6 | 15 | 2 | 61*
Cc1ccc(NC(=S)NC(=O)C2CCC2)cc1C | 3 | 1 | 1 | -3 | 7 | -9
Cc1cccc(/C=C2/Sc3ccc(C(=O)NCCCN4CCOCC4)cc3NC2=O)c1 | -9 | -3 | -1 | 9 | -3 | 33*
CCCCOc1ccc(C(=O)N2CCN(CC(=O)Nc3ccc(C)cc3)CC2)cc1OC | 78* | 2 | -1 | -78 | -1 | -18
COc1ccc(N2CCN(c3oc(COc4ccc(Cl)cc4Cl)nc3C#N)CC2)cc1 | -1 | -10 | 0 | 1 | 3 | 3
CCOc1ccc(S(=O)(=O)Nc2ccc(C(=O)N/N=C/c3c(C)nn(-c4ccccc4)c3N3CCCC3)cc2)cc1 | 54 | -1 | 1 | -54 | -1 | -6
COc1cccc(CNCCSc2nnnn2C)c1 | -60 | -18 | -1 | 60* | 4 | -3
Cc1ccc(C(C)C)c(OCC(=O)Nc2sc3c(c2C#N)CC(C)(C)NC3(C)C)c1 | . | 0 | 3 | . | -3 | 1
COc1ccc(/C=N/NC(=O)c2ccc(COc3cccc4cccnc34)cc2)cc1O | . | 3 | 2 | . | 9 | 6
CCN1/C(=C/c2ccc3cc(C)cc(C)c3[n+]2CC)Sc2cc(C)ccc21 | 68 | 5 | 2 | -68 | -15 | -178
CCOC(=O)/C(=C\c1ccc(OC(F)F)cc1)C1=Nn2c(nnc2-c2ccc(Cl)cc2)SC1 | 89* | -5 | -1 | -89 | -2 | -9
Cc1cc(N2CCC(C)CC2)n2nc(C)c(-c3ccccc3)c2n1 | 75* | -18 | -2 | -75 | -1 | -1
CCOC(=O)c1c(C)[nH]c(C(=O)COC(=O)c2ccc(F)c(S(=O)(=O)N3CCOCC3)c2)c1C | 74* | -16 | -1 | -74 | -3 | 9
COc1ccc(NCC(=O)N/N=C/c2cc([N+](=O)[O-])ccc2N2CCCC2)cc1 | 86* | . | 0 | -86 | . | -6
COc1ccccc1/C=N/NC(=O)c1ccc(CN2C(=O)c3cccc4cccc2c34)cc1 | 89* | 4 | -2 | -89 | -7 | -1
CCOC(=O)C1CCN(C(=O)/C=C/c2ccc(S(=O)(=O)N3CCOCC3)cc2)CC1 | -63 | 2 | -1 | 63* | 2 | 1
COc1ccccc1NC(=O)NNC(=O)c1cc2ccccc2cc1O | 94* | -8 | -3 | -94 | -8 | 14
CCOc1ccccc1N(C(=O)c1snc(C(N)=O)c1N)C(C(=O)NCc1ccccc1)c1ccc(O)cc1 (stereo not drawn) | . | -6 | -1 | . | -2 | -5
Cc1cccc2sc(NNC(=O)c3ccc(S(=O)(=O)N4CCCC(C)C4)cc3)nc12 (stereo not drawn) | 128* | 1 | -2 | -128 | -5 | -5
Cc1ccc(C(=O)NNC(=O)c2cccc(S(=O)(=O)N3CCOCC3)c2)cc1 | 1 | 1 | 0 | . | 13 | -10
SMILES | SR-BI DiI inh | PKA-R1A activ | CDK5 p35 inh | SR-BI uptake up | PKA-R2B act | dFosB activator
NC(=S)N/N=C1\CCSc2ccc(Cl)cc21 | 81* | . | -1 | -81 | . | -7
Cc1cc(C)nc(SCc2ccc(C(=O)N/N=C/c3cccc(O)c3O)cc2)n1 | 93* | 3 | -1 | -93 | 2 | -5
CCCCCc1cc(=O)oc2c(C(CCN3CCCCC3)c3ccc4c(c3)OCO4)c(OC)cc(OC)c12 (stereo not drawn) | 3 | 3 | 2 | -3 | -7 | ?
COc1ccc(S(=O)(=O)N(C)C[C@H]2Oc3ccc(NC(=O)Nc4ccc5c(c4)OCO5)cc3C(=O)N([C@H](C)CO)C[C@@H]2C)cc1 | 31 | -8 | -7 | -31 | -6 | -6
CCCCC(CC)C(=O)Nc1cc(=O)[nH]c2nc3ccccc3n12 (stereo not drawn) | -410 | 8 | -4 | 410* | -15 | -12
Cc1ccc(C)c(CNS(=O)(=O)c2c(C(=O)N3CCCC3)c(C)n(C)c2C)c1 | -20 | 1 | -4 | 20 | 4 | -8
COc1cc(C=c2c3ccccc3n3c2cc(-c2ccccc2)[n+]3C)cc(OC)c1OC | 33 | 6 | 1 | -33 | 11 | -6
COc1ccc(S(=O)(=O)N2CCCCCC2)cc1 | -16 | 7 | -1 | 16 | 11 | -3
COc1ccc(OC)c(Nc2c3ccccc3nc3ccccc23)c1 | 27 | 1 | 1 | -27 | 10 | 37*
CS(=O)(=O)c1ccccc1C(=O)Nc1cccc2ncccc12 | . | -10 | 2 | . | -11 | -3
CCCn1c(Sc2nnnn2-c2ccccc2)n[nH]c1=O | -80 | -9 | -1 | 80* | -3 | -5
O=C(NNC(=O)c1cc(Cl)ccc1[N+](=O)[O-])c1csc(N2CCOCC2)n1 | 3 | 5 | 1 | -3 | 2 | -3
CCN1CCN(c2ccc(NC(=O)c3cc(S(=O)(=O)N4CCCC4)ccc3Cl)cc2)CC1 | 11 | -11 | -1 | -11 | 2 | 2
COc1cc(OC)c(NC(=O)c2ccco2)cc1Cl | 35 | -3 | 1 | -35 | -13 | -9
COc1cc(/C=C2\SC(=S)N(C(Cc3ccccc3)C(=O)O)C2=O)ccc1O (stereo not drawn) | . | 1 | -1 | . | -1 | 18*
COc1cccc(NC(=O)Cc2nc(-c3ccccc3)sc2-c2ccc(C)cc2)c1 | 86* | 0 | 1 | -86 | -4 | -8
COc1cc2c(cc1OC)C(COc1ccc3c(C)cc(=O)oc3c1)N(C(=O)c1ccco1)CC2 (stereo not drawn) | 11 | 2 | 1 | -11 | 4 | ?
